Test results from ChEMBL document CHEMBL4842371 (J Med Chem, 2021).

Legend:
[1] = molecular target: T1, 5-hydroxytryptamine receptor 3A (Cavia porcellus) (UniProt O70212); conditions: Ileum, filed as antagonist
T1 sequence (whole entry): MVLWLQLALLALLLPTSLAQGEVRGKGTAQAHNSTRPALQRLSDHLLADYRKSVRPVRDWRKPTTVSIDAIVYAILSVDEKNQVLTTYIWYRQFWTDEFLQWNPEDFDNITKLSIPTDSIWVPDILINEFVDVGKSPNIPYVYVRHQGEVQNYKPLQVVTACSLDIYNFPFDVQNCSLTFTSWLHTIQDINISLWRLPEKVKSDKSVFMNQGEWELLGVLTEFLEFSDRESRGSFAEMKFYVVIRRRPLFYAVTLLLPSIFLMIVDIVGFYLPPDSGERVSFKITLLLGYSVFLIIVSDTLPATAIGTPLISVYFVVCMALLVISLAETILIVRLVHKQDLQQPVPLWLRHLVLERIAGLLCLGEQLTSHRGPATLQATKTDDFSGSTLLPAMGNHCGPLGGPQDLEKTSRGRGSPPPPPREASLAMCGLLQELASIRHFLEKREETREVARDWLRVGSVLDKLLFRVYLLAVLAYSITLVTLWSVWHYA

CYP2D6 = CYP2D6 (Homo sapiens, UniProt P10635); test: Inhibition of CYP2D6 (unknown origin) at 10 uM relative to control; format: ADME
Sequence of CYP2D6 (P10635 whole entry): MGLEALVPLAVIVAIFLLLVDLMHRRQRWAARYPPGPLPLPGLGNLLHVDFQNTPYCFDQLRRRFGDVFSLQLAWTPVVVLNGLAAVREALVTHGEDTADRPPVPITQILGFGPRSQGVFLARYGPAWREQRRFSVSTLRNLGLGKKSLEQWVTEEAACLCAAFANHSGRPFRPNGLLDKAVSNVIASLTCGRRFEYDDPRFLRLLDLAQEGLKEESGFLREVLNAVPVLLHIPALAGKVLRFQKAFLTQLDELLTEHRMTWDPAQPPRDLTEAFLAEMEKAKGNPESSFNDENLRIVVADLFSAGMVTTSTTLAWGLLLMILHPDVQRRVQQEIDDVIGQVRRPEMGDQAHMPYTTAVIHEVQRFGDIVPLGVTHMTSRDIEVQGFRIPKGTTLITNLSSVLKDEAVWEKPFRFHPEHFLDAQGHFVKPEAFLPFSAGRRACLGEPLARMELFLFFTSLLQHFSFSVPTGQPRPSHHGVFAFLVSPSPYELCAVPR
Method in brief: (§1)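 CYP isoenzyme inhibition is measured at 10 μM compound. Result is given as % inhibition.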

CYP2C9 = CYP2C9 (Homo sapiens, UniProt P11712); test: Inhibition of CYP2C9 (unknown origin) at 10 uM relative to control; format: ADME
Sequence of CYP2C9 (P11712 whole entry): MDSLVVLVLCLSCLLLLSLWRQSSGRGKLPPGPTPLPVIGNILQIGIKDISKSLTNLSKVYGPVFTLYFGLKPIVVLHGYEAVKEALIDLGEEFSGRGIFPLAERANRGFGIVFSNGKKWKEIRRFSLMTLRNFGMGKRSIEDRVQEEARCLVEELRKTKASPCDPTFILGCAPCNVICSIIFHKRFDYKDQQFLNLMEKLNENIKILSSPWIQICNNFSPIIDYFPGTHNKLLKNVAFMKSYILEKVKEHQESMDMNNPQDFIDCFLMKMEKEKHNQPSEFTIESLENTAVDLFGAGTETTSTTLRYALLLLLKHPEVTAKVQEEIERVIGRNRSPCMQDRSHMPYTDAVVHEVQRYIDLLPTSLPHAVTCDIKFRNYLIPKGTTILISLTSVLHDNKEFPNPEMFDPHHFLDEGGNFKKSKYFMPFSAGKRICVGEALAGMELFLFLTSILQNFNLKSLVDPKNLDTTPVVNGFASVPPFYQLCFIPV
Method in brief: as §1

| SMILES | pD2 [1] | inhibition at 10 µM (CYP2D6) [%] | inhibition at 10 µM (CYP2C9) [%] |
| --- | --- | --- | --- |
| Cc1nccn1CC1CCc2c(c3ccccc3n2C)C1=O (stereo not drawn) | 6.43 |  |  |
| O=S(=O)(c1cccc(F)c1)n1ccc2c(N3CCNCC3)nc3ccccc3c21 |  | < 25 | < 25 |
